# From article PMC8853710 (Journal of Enzyme Inhibition and Medicinal Chemistry, 2019)
# Read-outs that look alike come from different tables or passages of the source.
# Key:
# [1] = molecular target: Hsp90α (Homo sapiens, UniProt P07900); experiment: Kinase inhibition assay, Hsp90α; format: biochemical
# [2] = molecular target: VEGFR2 (Homo sapiens, UniProt P35968); experiment: Kinase inhibition assay, VEGFR2; format: biochemical
# [3] = tested on: B16 melanoma cell line; experiment: Cell proliferation; format: cell-based; settings: for B16 GI ratio: B16 cells, test concentration not given; for IC50: Mus musculus, read-out: IC50, B16 melanoma cell line
# [4] = molecular target: EGFR (Homo sapiens, UniProt P00533); experiment: Kinase inhibition assay, EGFR; format: biochemical
# [5] = molecular target: PI3Kα (Homo sapiens, UniProt P42336); experiment: Kinase inhibition assay, PI3Kα; format: biochemical
# [6] = tested on: B16 melanoma xenograft; experiment: B16 subcutaneous tumor xenograft model; format: in vivo, C57BL/6J mice; settings: for tumor growth inhibition ratio: B16 subcutaneous xenograft, C57BL/6J mice, once a day
# Summary of the method: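 Female C57BL/6J mice, 8–12 weeks old, received B16 cells subcutaneously in the dorsal flank (5 × 105 in 100 μL PBS). Groups of 8 were dosed once a day with test compound or NS control. Tumours were measured every two days and volume was taken as a×b2×0.5. Excised tumours were formalin-fixed, paraffin-embedded, sectioned, and stained for TUNEL, EGFR, Akt, pAkt473 and Ki67.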
# [7] = tested on: B16 cells; experiment: Flow cytometry with annexinV/PI dual staining; format: cell-based; settings: 24 h incubation
# [8] = tested on: B16 cells; experiment: Transwell Matrigel invasion assay; format: cell-based; settings: dose-dependent
# Summary of the method: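 Transwell chambers with 8-μm pores and Matrigel-precoated top chambers were used. B16 cells (1 × 105) in serum-free medium went into the top chamber, with DMEM in the bottom chamber. Invaded cells were stained with crystal violet and counted under a microscope in triplicate.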
# [9] = tested on: B16 cells; experiment: Wound-healing cell migration assay; format: cell-based; settings: 24 h of exposure, dose-dependent
# Summary of the method: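 B16 cells were seeded at 1 × 10^5 per well in 6-well plates in DMEM and grown overnight. Three scratches per well were made with a 200 µl pipette tip. After a PBS wash, serum-free DMEM containing various compound concentrations or DMSO was added. Migration was assessed by light microscopy between 0 h and 24 h.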
# [10] = tested on: B16 cells; experiment: Cell cycle analysis by PI staining flow cytometry; format: cell-based; settings: 24 h treatment
# [11] = tested on: B16 cells; experiment: Western blotting of B16 melanoma cell extracts; format: cell-based
# Summary of the method: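 Total protein was extracted from treated B16 cells, separated by SDS-PAGE (7.5–15% gels, chosen by protein size) and transferred to PVDF. Membranes were blocked with 5% BSA, incubated with primary antibodies on ice overnight, then with HRP-conjugated secondary antibodies for 1 h at room temperature. Bands were detected by ECL. Migration- and invasion-related proteins were assessed at 20 and 40 μg/mL.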
# [12] = tested on: B16 cells; experiment: Colony formation assay; format: cell-based; settings: 8m-incubated B16 cells vs control group
# [13] = tested on: several cancer cells (B16, HepG2, A549, SW620, MCF-7, Hela); experiment: Cytotoxic activity in several cancer cells; format: cell-based; settings: Figure 5(A)
# Summary of the method: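 Cells were kept in DMEM with 10% FBS at 37 °C and 5% CO2 and used in exponential growth. They were seeded at 3–6 × 10^3 cells/well for 24 h, then given DMSO or various compound concentrations for 24 or 48 h. MTT (0.5 mg/mL in medium) was added for 3 h at 37 °C and dissolved in DMSO; absorbance was read at 570 nm. Three experiments, each in triplicate.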
# EGFR, sequence (P00533 25-1210): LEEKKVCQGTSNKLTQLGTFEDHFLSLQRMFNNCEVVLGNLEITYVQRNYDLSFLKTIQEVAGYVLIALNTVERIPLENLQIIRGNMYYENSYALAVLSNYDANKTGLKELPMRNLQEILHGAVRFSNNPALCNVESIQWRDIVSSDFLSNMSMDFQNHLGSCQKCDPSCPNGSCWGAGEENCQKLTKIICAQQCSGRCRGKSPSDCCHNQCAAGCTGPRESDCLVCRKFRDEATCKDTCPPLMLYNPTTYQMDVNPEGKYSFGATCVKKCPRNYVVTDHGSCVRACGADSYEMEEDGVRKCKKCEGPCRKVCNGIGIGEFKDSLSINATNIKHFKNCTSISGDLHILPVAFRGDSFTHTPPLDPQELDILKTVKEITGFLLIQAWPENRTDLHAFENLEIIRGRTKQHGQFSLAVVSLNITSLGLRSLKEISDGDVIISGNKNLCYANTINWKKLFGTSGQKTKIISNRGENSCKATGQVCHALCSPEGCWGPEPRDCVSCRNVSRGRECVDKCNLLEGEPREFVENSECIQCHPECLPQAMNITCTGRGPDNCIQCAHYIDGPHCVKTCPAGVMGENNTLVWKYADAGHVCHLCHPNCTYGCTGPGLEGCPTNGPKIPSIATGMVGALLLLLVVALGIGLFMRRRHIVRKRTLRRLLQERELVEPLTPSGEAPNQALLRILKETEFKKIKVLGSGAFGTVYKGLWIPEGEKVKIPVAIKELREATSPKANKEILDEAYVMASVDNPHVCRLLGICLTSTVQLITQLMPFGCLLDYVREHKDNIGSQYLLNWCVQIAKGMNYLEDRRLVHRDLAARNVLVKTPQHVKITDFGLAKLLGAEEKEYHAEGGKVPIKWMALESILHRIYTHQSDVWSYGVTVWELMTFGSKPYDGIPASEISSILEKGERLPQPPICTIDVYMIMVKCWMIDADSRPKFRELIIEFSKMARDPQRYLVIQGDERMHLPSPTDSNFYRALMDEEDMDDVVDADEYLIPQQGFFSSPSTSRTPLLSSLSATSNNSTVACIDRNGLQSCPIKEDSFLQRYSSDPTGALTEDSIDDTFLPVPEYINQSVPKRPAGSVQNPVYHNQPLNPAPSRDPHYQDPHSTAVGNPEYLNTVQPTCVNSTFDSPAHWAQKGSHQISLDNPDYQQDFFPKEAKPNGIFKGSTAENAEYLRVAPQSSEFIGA
# PI3Kα, sequence (P42336 whole entry): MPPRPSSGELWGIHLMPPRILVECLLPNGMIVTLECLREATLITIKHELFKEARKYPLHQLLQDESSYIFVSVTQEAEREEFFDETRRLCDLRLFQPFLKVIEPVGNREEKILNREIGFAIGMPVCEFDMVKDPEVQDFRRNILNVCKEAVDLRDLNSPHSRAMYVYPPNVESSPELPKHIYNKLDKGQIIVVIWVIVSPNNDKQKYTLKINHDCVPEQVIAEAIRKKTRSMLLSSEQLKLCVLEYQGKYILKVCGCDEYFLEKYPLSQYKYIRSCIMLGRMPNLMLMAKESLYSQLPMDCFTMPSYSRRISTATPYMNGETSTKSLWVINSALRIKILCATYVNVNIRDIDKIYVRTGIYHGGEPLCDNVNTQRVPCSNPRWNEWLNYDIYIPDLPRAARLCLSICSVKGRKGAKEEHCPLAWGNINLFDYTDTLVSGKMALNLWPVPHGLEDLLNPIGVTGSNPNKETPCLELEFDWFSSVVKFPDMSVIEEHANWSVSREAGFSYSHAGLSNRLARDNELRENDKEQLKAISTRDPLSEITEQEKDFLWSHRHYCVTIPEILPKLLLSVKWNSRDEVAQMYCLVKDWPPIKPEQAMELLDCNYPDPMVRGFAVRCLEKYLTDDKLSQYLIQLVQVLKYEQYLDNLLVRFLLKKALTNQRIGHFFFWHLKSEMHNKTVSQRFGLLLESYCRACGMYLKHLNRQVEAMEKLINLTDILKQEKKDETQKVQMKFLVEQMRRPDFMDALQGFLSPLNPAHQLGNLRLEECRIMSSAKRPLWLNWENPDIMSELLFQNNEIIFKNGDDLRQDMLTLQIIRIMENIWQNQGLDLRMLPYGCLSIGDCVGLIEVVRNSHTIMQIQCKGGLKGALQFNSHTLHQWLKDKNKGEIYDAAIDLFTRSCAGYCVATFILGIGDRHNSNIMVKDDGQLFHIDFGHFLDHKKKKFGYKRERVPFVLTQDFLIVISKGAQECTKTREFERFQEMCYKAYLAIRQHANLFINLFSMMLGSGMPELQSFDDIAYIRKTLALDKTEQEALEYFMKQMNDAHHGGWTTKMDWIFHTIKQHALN
# PI3Kα, sequence (P27986 whole entry partner): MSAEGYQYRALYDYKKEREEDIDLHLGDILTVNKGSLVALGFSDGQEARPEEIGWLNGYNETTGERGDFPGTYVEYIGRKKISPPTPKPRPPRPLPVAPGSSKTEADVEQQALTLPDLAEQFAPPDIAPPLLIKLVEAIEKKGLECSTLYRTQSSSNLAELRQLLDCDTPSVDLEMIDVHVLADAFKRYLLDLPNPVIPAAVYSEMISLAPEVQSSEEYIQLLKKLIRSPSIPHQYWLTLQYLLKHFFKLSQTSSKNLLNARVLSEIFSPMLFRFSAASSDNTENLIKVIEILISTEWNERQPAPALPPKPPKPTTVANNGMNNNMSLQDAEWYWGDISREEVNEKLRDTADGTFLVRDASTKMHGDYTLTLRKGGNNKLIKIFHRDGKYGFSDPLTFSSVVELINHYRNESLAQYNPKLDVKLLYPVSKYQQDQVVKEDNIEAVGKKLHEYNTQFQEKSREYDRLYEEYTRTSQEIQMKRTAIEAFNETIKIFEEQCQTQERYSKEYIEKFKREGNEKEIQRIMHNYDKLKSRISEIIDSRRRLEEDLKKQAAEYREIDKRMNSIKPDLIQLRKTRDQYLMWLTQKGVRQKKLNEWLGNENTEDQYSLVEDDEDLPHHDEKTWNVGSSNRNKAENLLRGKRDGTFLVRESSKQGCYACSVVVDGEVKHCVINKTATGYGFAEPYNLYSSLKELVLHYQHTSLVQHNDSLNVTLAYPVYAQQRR
# VEGFR2, sequence (P35968 20-1356): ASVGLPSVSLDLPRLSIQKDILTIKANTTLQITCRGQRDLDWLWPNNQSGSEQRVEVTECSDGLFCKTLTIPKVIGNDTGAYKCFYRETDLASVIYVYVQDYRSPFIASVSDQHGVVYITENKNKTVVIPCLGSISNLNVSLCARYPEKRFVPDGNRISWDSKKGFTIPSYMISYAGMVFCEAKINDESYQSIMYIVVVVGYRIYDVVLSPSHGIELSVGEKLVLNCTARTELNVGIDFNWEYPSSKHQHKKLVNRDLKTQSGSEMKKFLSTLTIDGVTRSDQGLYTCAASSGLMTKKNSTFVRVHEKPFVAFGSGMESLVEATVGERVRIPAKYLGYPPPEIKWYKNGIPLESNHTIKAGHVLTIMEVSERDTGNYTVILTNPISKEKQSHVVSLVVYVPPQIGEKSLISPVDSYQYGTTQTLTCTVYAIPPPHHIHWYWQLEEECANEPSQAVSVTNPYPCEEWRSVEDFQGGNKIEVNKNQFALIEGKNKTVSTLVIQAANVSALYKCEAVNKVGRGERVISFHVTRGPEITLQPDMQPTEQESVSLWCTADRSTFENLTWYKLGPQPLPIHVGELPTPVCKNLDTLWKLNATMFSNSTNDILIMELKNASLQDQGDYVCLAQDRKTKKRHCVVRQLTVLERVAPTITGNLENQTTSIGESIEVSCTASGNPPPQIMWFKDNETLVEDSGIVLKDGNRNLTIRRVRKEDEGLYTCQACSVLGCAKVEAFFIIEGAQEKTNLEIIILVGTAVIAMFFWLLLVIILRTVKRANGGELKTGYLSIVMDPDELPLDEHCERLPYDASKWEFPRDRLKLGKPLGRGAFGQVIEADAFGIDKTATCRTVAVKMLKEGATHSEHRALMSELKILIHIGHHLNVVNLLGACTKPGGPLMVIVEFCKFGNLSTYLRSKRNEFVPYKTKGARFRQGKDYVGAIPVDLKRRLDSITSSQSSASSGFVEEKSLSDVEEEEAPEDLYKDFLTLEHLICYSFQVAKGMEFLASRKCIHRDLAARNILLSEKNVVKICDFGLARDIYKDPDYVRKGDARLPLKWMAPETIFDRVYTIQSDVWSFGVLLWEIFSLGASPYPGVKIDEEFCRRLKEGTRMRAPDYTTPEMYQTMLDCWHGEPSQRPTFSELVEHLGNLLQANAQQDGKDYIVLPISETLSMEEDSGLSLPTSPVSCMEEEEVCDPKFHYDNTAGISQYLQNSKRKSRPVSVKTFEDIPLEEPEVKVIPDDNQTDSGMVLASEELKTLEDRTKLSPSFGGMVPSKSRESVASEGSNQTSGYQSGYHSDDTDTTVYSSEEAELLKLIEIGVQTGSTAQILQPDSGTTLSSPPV
SMILES,IC50 [1] [nM],IC50 [2] [nM],B16 GI ratio [3] [%],IC50 [4] [nM],also measured
"CCc1cccc(Nc2ncnc3sc4c(c23)CCN(C(=O)c2cc(C(C)C)c(O)cc2O)C4)c1 [Compound 8a, (2,4-dihydroxy-5-isopropylphenyl)(4-((3-ethylphenyl)amino)-5,8-dihydropyrido[4',3':4,5]thieno[2,3-d]pyrimidin-7(6H)-yl)methanone]",375,> 10000,26.8,60.7,
"CC(C)c1cc(C(=O)N2CCc3c(sc4ncnc(Nc5ccc(Br)cc5)c34)C2)c(O)cc1O [Compound 8b, (4-((4-bromophenyl)amino)-5,8-dihydropyrido[4',3':4,5]thieno[2,3-d]pyrimidin-7(6H)-yl)(2,4-dihydroxy-5-isopropylphenyl)methanone]",290,> 10000,33.6,49.9,
"CC(C)c1cc(C(=O)N2CCc3c(sc4ncnc(Nc5cccc(Cl)c5)c34)C2)c(O)cc1O [Compound 8c, (4-((3-chlorophenyl)amino)-5,8-dihydropyrido[4',3':4,5]thieno[2,3-d]pyrimidin-7(6H)-yl)(2,4-dihydroxy-5-isopropylphenyl)methanone]",196,> 10000,51.2,37.1,
"Cc1cccc(Nc2ncnc3sc4c(c23)CCN(C(=O)c2cc(C(C)C)c(O)cc2O)C4)c1 [Compound 8d, (2,4-dihydroxy-5-isopropylphenyl)(4-(m-tolylamino)-5,8-dihydropyrido[4',3':4,5]thieno[2,3-d]pyrimidin-7(6H)-yl)methanone]",318,> 10000,41.7,51.8,
"CC(C)c1cc(C(=O)N2CCc3c(sc4ncnc(Nc5cccc(F)c5)c34)C2)c(O)cc1O [Compound 8e, (2,4-dihydroxy-5-isopropylphenyl)(4-((3-fluorophenyl)amino)-5,8-dihydropyrido[4',3':4,5]thieno[2,3-d]pyrimidin-7(6H)-yl)methanone]",229,> 10000,38.9,40.2,
"CC(C)c1cc(C(=O)N2CCc3c(sc4ncnc(Nc5ccc(Cl)cc5)c34)C2)c(O)cc1O [Compound 8f, (4-((4-chlorophenyl)amino)-5,8-dihydropyrido[4',3':4,5]thieno[2,3-d]pyrimidin-7(6H)-yl)(2,4-dihydroxy-5-isopropylphenyl)methanone]",318,> 10000,29.5,76.6,
"COc1cccc(Nc2ncnc3sc4c(c23)CCN(C(=O)c2cc(C(C)C)c(O)cc2O)C4)c1 [Compound 8g, (2,4-dihydroxy-5-isopropylphenyl)(4-((3-methoxyphenyl)amino)-5,8-dihydropyrido[4',3':4,5]thieno[2,3-d]pyrimidin-7(6H)-yl)methanone]",210,> 10000,37.5,71,
"CC(C)c1cccc(Nc2ncnc3sc4c(c23)CCN(C(=O)c2cc(C(C)C)c(O)cc2O)C4)c1 [Compound 8h, (2,4-dihydroxy-5-isopropylphenyl)(4-((3-isopropylphenyl)amino)-5,8-dihydropyrido[4',3':4,5]thieno[2,3-d]pyrimidin-7(6H)-yl)methanone]",468,> 10000,39.1,380,
"Cc1ccc(Nc2ncnc3sc4c(c23)CCN(C(=O)c2cc(C(C)C)c(O)cc2O)C4)c(C)c1 [Compound 8i, (2,4-dihydroxy-5-isopropylphenyl)(4-((2,4-dimethylphenyl)amino)-5,8-dihydropyrido[4',3':4,5]thieno[2,3-d]pyrimidin-7(6H)-yl)methanone]",1640,169,24.8,578,
"CC(C)c1cc(C(=O)N2CCc3c(sc4ncnc(Nc5cccc(O)c5)c34)C2)c(O)cc1O [Compound 8j, (2,4-dihydroxy-5-isopropylphenyl)(4-((3-hydroxyphenyl)amino)-5,8-dihydropyrido[4',3':4,5]thieno[2,3-d]pyrimidin-7(6H)-yl)methanone]",207,716,36.0,147,
"CC(C)c1cc(C(=O)N2CCc3c(sc4ncnc(N5CCCCC5)c34)C2)c(O)cc1O [Compound 8k, (2,4-dihydroxy-5-isopropylphenyl)(4-(piperidin-1-yl)-5,8-dihydropyrido[4',3':4,5]thieno[2,3-d]pyrimidin-7(6H)-yl)methanone]",51.9,,65.2,,IC50 [5]: 133 nM
"CC(C)c1cc(C(=O)N2CCc3c(sc4ncnc(N5CCCC5)c34)C2)c(O)cc1O [Compound 8l, (2,4-dihydroxy-5-isopropylphenyl)(4-(pyrrolidin-1-yl)-5,8-dihydropyrido[4',3':4,5]thieno[2,3-d]pyrimidin-7(6H)-yl)methanone]",65,,60.4,,IC50 [5]: 169 nM
"CC(C)c1cc(C(=O)N2CCc3c(sc4ncnc(N5CCOCC5)c34)C2)c(O)cc1O [Compound 8m, (2,4-dihydroxy-5-isopropylphenyl)(4-morpholino-5,8-dihydropyrido[4',3':4,5]thieno[2,3-d]pyrimidin-7(6H)-yl)methanone]",,,,,"IC50 [5]: 48.4 nM; apoptotic positive cells in tumor tissue (TUNEL) ([6]; B16 xenograft tumor sections, among all therapeutic groups): highest number of apoptotic positive cells; Ki-67 positive cells in tumor tissue ([6]; B16 xenograft tumor sections, p < .01): most significant suppression; apoptotic positive cells [7]: significant increase; cell invasion (Matrigel Transwell) [8]: remarkable decrease; wound areas (cell migration) [9]: minimal changes; cell counts in G1 phase [10]: corresponding descent; cell counts in G2 phase [10]: significantly increased; IC50 ([3]; B16, 24 h): ~0.56 µg/mL; IC50 ([3]; B16, 48 h): ~0.47 µg/mL; cleavage of apoptosis related proteins (western blot) ([11]; B16 cells): cleavage of Caspase-3, Caspase-8, Caspase-9 and PARP; expression levels of Hsp90 client proteins cdc37, CDK4, EGFR, bRaf and cRaf (western blot) ([11]; B16 cells): remarkably suppressed; expression levels of Hsp90α and Hsp70 (western blot) ([11]; B16 cells): declined; p-Akt (Ser473), p-Akt (Thr308) and total Akt expression (western blot) ([11]; B16 cells): downregulated; E-cadherin expression (western blot) ([11]; B16 cells, 20, 40 μg/mL): up-regulated; expression of MMPs, vimentin, N-cadherin, β-catenin, ZEB1 (western blot) ([11]; B16 cells, 20, 40 μg/mL): remarkably down-regulated; autophosphorylation of PI3Kα (western blot) ([11]; B16 cells, total PI3Kα not influenced): inhibited; clone formation, size and number of the colonies [12]: dose-dependent decline; cytotoxic activity in several cancer cells [13]: most potent in melanoma cells"
"CC(C)c1cc(C(=O)N2CCc3c(sc4ncnc(N(C)C)c34)C2)c(O)cc1O [Compound 8n, (2,4-dihydroxy-5-isopropylphenyl)(4-(dimethylamino)-5,8-dihydropyrido[4',3':4,5]thieno[2,3-d]pyrimidin-7(6H)-yl)methanone]",79.5,,46.7,,IC50 [5]: 568 nM
"CC(C)c1cc(-c2n[nH]c(=O)n2-c2ccc3c(ccn3C)c2)c(O)cc1O [Ganetespib, reference compound]",,,,,tumor growth inhibition ratio [6]: 57%
"Oc1cccc(-c2nc(N3CCOCC3)c3oc4ncccc4c3n2)c1 [PI-103, reference compound]",,,,,tumor growth inhibition ratio [6]: 29%
